# Experimental data as given in ChEMBL document CHEMBL1926565, “Synthesis, antiproliferative activities and telomerase inhibition evaluation of novel asymmetrical 1,2-disubstituted amidoanthraquinone derivatives” (Eur J Med Chem, 2012).
# Key:
# OVCAR-8 = test: Cytotoxicity against human OVCAR8 cells assessed as cellular growth at 10 uM; type: functional
# How it was run: (§1)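 Single-dose screen run by the NCI across its 60-human-tumour-cell-line panel; growth recorded for each cell line.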
# SK-OV-3 = test: Cytotoxicity against human SKOV3 cells assessed as cellular growth at 10 uM; type: functional
# ACHN = test: Cytotoxicity against human ACHN cells assessed as cellular growth at 10 uM; type: functional; how it was run: as §1
# MCF7 = test: Cytotoxicity against human MCF7 cells assessed as cellular growth at 10 uM; type: functional; how it was run: as §1
# MDA-MB-468 = test: Cytotoxicity against human MDA-MB-468 cells assessed as cellular growth at 10 uM; type: functional; how it was run: as §1
# SR = test: Anticancer activity against human SR cells; type: functional
# How it was run: (§2)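 NCI 60-human-tumour-cell-line panel. Selected analogues were first run at one dose, then some were carried into multi-dose testing. GI50 (50% growth inhibition), TGI (total growth inhibition) and LC50 (50% cell kill) were read as values interpolated where the dose–response curves cross these levels.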
# K562 = test: Anticancer activity against human K562 cells; type: functional; how it was run: as §2
# RPMI-8226 = test: Anticancer activity against human RPMI8226 cells; type: functional; how it was run: as §2
# EKVX [1] = test: Anticancer activity against human EKVX cells; type: functional; how it was run: as §2
# HOP-92 = test: Anticancer activity against human HOP92 cells; type: functional; how it was run: as §2
# NCI-H226 [2] = test: Anticancer activity against human NCI-H226 cells; type: functional; how it was run: as §2
# NCI-H23 = test: Anticancer activity against human NCI-H23 cells; type: functional; how it was run: as §2
# COLO 205 = test: Anticancer activity against human COLO205 cells; type: functional; how it was run: as §2
# HCT-116 = test: Anticancer activity against human HCT116 cells; type: functional; how it was run: as §2
# HCT-15 = test: Anticancer activity against human HCT15 cells; type: functional; how it was run: as §2
# HT-29 = test: Anticancer activity against human HT-29 cells; type: functional; settings: read-out: LC50 (the source's name); how it was run: as §2
# KM12 = test: Anticancer activity against human KM12 cells; type: functional; how it was run: as §2
# SW-620 = test: Anticancer activity against human SW620 cells; type: functional
# SNB-19 [3] = test: Anticancer activity against human SNB19 cells; type: functional; settings: read-out: LC50 (the source's name)
# How it was run: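 Tested by the NCI in its 60-human-tumour-cell-line panel. Dose-response curves were run, and GI₅₀ (50% growth inhibition), TGI (total growth inhibition) and LC₅₀ (50% cell killing) were read as interpolated concentrations where the curves cross those levels.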
# SNB-75 = test: Anticancer activity against human SNB75 cells; type: functional; settings: read-out: LC50 (the source's name); how it was run: as §2
# U-251 = test: Anticancer activity against human U251 cells; type: functional
# M14 = test: Anticancer activity against human M14 cells; type: functional; how it was run: as §2
# MDA-MB-435 [4] = test: Anticancer activity against human MDA-MB-435 cells; type: functional; how it was run: as §2
# SK-MEL-2 = test: Anticancer activity against human SK-MEL-2 cells; type: functional; how it was run: as §2
# SK-MEL-28 = test: Anticancer activity against human SK-MEL-28 cells; type: functional; how it was run: as §2
# UACC-257 = test: Anticancer activity against human UACC257 cells; type: functional
# OVCAR-3 = test: Anticancer activity against human OVCAR3 cells; type: functional; how it was run: as §2
# OVCAR-5 = test: Anticancer activity against human OVCAR5 cells; type: functional; how it was run: as §2
# NCI/ADR-RES = test: Anticancer activity against human NCI/ADR-RES cells; type: functional; how it was run: as §2
# 786-0 = test: Anticancer activity against human 786-0 cells; type: functional; how it was run: as §2
# SN12C = test: Anticancer activity against human SN12C cells; type: functional; how it was run: as §2
# UO-31 = test: Anticancer activity against human UO31 cells; type: functional; settings: read-out: LC50 (the source's name)
# PC-3 = test: Anticancer activity against human PC3 cells; type: functional; how it was run: as §2
# DU-145 = test: Anticancer activity against human DU145 cells; type: functional; how it was run: as §2
# BT-549 = test: Anticancer activity against human BT549 cells; type: functional; how it was run: as §2
# EKVX [5] = test: Cytotoxicity against human EKVX cells assessed as cellular growth at 10 uM; type: functional; how it was run: as §1
# NCI-H226 [6] = test: Cytotoxicity against human NCI-H226 cells assessed as cellular growth at 10 uM; type: functional; how it was run: as §1
# NCI-H522 = test: Cytotoxicity against human NCI-H522 cells assessed as cellular growth at 10 uM; type: functional; how it was run: as §1
# SF-268 = test: Cytotoxicity against human SF268 cells assessed as cellular growth at 10 uM; type: functional; how it was run: as §1
# SNB-19 [7] = test: Cytotoxicity against human SNB19 cells assessed as cellular growth at 10 uM; type: functional
# LOX IMVI = test: Cytotoxicity against human LOXIMVI cells assessed as cellular growth at 10 uM; type: functional; how it was run: as §1
# MDA-MB-435 [8] = test: Cytotoxicity against human MDA-MB-435 cells assessed as cellular growth at 10 uM; type: functional; how it was run: as §1
# [9] = target: Telomerase reverse transcriptase (Homo sapiens) (UniProt O14746); test: Residual activity of human TERT in H1299 cells at 10 uM after 24 hrs by SEAP reporter gene assay
# [10] = target: Telomerase reverse transcriptase (Homo sapiens) (UniProt O14746); test: Residual activity of human TERT in H1299 cells at 100 uM after 24 hrs by SEAP reporter gene assay
# [11] = read-out: LC50 (the source's name)
# Chain of Telomerase reverse transcriptase (Homo sapiens) (O14746 whole entry): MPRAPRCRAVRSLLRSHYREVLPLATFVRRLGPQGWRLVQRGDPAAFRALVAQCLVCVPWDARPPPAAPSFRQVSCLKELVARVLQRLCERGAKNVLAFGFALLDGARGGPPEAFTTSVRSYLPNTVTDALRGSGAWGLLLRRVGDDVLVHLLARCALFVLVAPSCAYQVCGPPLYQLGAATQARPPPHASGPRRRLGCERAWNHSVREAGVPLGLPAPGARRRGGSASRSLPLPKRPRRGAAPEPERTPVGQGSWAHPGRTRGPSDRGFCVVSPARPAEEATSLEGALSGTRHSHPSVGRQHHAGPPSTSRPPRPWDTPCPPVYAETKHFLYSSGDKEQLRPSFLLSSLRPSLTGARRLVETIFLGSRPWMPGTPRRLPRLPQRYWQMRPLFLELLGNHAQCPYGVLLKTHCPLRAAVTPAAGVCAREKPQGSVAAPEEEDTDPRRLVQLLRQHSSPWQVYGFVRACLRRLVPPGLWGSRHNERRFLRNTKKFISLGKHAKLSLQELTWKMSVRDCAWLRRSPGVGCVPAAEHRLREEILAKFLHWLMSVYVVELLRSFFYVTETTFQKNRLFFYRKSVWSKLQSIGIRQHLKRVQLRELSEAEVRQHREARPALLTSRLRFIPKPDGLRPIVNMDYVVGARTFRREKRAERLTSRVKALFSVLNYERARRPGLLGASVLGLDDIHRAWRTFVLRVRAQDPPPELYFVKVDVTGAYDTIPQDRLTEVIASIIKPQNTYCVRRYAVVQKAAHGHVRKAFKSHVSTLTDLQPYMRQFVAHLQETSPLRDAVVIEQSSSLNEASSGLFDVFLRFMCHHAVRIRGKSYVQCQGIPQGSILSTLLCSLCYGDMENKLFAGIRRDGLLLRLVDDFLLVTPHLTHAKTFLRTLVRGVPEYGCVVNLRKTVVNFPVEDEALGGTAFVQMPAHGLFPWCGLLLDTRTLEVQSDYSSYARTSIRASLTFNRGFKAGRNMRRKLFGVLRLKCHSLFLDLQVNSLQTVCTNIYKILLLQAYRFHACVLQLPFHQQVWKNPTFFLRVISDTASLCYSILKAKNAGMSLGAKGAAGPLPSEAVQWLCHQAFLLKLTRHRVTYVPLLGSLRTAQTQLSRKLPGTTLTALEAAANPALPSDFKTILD
compound,measurement,setting,value
Cc1ccc(C(=O)Nc2c(NC(=O)CCl)ccc3c2C(=O)c2ccccc2C3=O)cc1,Activity,OVCAR-8,8.72%
same,Activity,SK-OV-3,106.24%
same,Activity,ACHN,21.92%
same,Activity,MCF7,-79.28%
same,Activity,MDA-MB-468,-83.42%
same,GI50,SR,1.59 µM
same,LC50,SR,> 50 µM
same,TGI,SR,> 50 µM
same,GI50,K562,1.87 µM
same,LC50 (50% net cell kill),K562,> 50 µM
same,TGI,K562,4.04 µM
same,GI50,RPMI-8226,1.35 µM
same,LC50 (50% cell kill),RPMI-8226,> 50 µM
same,TGI,RPMI-8226,> 50 µM
same,GI50,EKVX [1],1.98 µM
same,TGI,EKVX [1],14.9 µM
same,CC50,EKVX [1]; [11],> 50 µM
same,GI50,HOP-92,9.73 µM
same,LC50 (concentration giving 50% cell kill),HOP-92,> 50 µM
same,TGI,HOP-92,31.7 µM
same,GI50,NCI-H226 [2],8.81 µM
same,TGI,NCI-H226 [2],20.8 µM
same,CC50,NCI-H226 [2]; [11],49.1 µM
same,GI50,NCI-H23,1.78 µM
same,LC50 (50% cell kill),NCI-H23,31.4 µM
same,TGI,NCI-H23,8.28 µM
same,GI50,COLO 205,2.95 µM
same,LC50,COLO 205,23.7 µM
same,TGI,COLO 205,9.65 µM
same,GI50,HCT-116,1.05 µM
same,TGI,HCT-116,2.46 µM
same,CC50,HCT-116; [11],9.32 µM
same,LC50,HCT-15,28.4 µM
same,CC50,HT-29,> 50 µM
same,GI50,KM12,5.56 µM
same,LC50,KM12,28.3 µM
same,TGI,KM12,12.6 µM
same,GI50,SW-620,1.87 µM
same,TGI,SW-620,9.31 µM
same,CC50,SW-620; [11],> 50 µM
same,CC50,SNB-19 [3],27.6 µM
same,CC50,SNB-75,30.5 µM
same,GI50,U-251,1.8 µM
same,TGI,U-251,6.83 µM
same,CC50,U-251; [11],30.2 µM
same,GI50,M14,4.72 µM
same,TGI,M14,12.4 µM
same,CC50,M14; [11],31.4 µM
same,GI50,MDA-MB-435 [4],5.73 µM
same,TGI,MDA-MB-435 [4],19.5 µM
same,CC50,MDA-MB-435 [4]; [11],> 50 µM
same,GI50,SK-MEL-2,1.34 µM
same,TGI,SK-MEL-2,4.4 µM
same,CC50,SK-MEL-2; [11],> 50 µM
same,GI50,SK-MEL-28,7.63 µM
same,TGI,SK-MEL-28,15.2 µM
same,CC50,SK-MEL-28; [11],30.1 µM
same,GI50,UACC-257,1.61 µM
same,TGI,UACC-257,6.27 µM
same,CC50,UACC-257; [11],24.3 µM
same,GI50,OVCAR-3,1.35 µM
same,TGI,OVCAR-3,3.54 µM
same,CC50,OVCAR-3; [11],15.2 µM
same,GI50,OVCAR-5,11.3 µM
same,TGI,OVCAR-5,19.2 µM
same,CC50,OVCAR-5; [11],32.7 µM
same,GI50,NCI/ADR-RES,9.46 µM
same,TGI,NCI/ADR-RES,30.7 µM
same,CC50,NCI/ADR-RES; [11],> 50 µM
same,GI50,786-0,9.48 µM
same,TGI,786-0,17.2 µM
same,CC50,786-0; [11],31.2 µM
same,GI50,SN12C,1.22 µM
same,TGI,SN12C,3.66 µM
same,CC50,SN12C; [11],> 50 µM
same,CC50,UO-31,41.3 µM
same,GI50,PC-3,6.54 µM
same,TGI,PC-3,15.4 µM
same,CC50,PC-3; [11],36.5 µM
same,GI50,DU-145,2.69 µM
same,TGI,DU-145,9.07 µM
same,CC50,DU-145; [11],23 µM
same,GI50,BT-549,2.58 µM
same,TGI,BT-549,16.3 µM
same,CC50,BT-549; [11],> 50 µM
same,Activity,EKVX [5],88.22%
same,Activity,NCI-H226 [6],-25.3%
same,Activity,NCI-H522,57.88%
same,Activity,SF-268,14.63%
same,Activity,SNB-19 [7],88.4%
same,Activity,LOX IMVI,-57.05%
same,Activity,MDA-MB-435 [8],4.82%
same,residual activity,[9],0%
same,residual activity,[10],0%
